Data as given in ChEMBL document CHEMBL2321824, “5-((1-Aroyl-1H-indol-3-yl)methylene)-2-thioxodihydropyrimidine-4,6(1H,5H)-diones as potential anticancer agents with anti-inflammatory properties” (2013).

Legend:
Format in all cases: functional
[1] = tested on: MOLT-4; experiment: Cytotoxicity against human MOLT4 cells; settings: for CC50: read-out: LC50 (the source's name)
How it was run: (§1)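 Tested in the NCI 60 human tumor cell line panel (leukemia, NSCLC, colon, CNS, melanoma, ovarian, renal, prostate and breast lines) at five doses. A single-dose pre-screen at 10 μM selected which compounds went on. Effect was plotted against log10 drug concentration for each line. GI50 is the molar concentration giving 50% growth inhibition; LC50 is the concentration killing 50% of cells.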

[2] = tested on: LOX IMVI; experiment: Cytotoxicity against human LOXIMVI cells; settings: for CC50: read-out: LC50 (the source's name); how it was run: as §1
[3] = tested on: HOP-92; experiment: Cytotoxicity against human HOP92 cells; settings: for CC50: read-out: LC50 (the source's name); how it was run: as §1
[4] = tested on: SR; experiment: Cytotoxicity against human SR cells; how it was run: as §1
[5] = tested on: SF-268; experiment: Cytotoxicity against human SF268 cells; how it was run: as §1
[6] = tested on: HCT-15; experiment: Cytotoxicity against human HCT15 cells; settings: for CC50: read-out: LC50 (the source's name); how it was run: as §1
[7] = tested on: OVCAR-3; experiment: Cytotoxicity against human OVCAR3 cells; settings: for CC50: read-out: LC50 (the source's name); how it was run: as §1
[8] = tested on: MDA-MB-435; experiment: Cytotoxicity against human MDA-MB-435 cells; settings: for CC50: read-out: LC50 (the source's name)
How it was run: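 Tested in the NCI 60 human tumor cell line panel (leukemia, NSCLC, colon, CNS, melanoma, ovarian, renal, prostate and breast lines) at five doses. A single-dose pre-screen at 10 μM selected which compounds went on. Effect was plotted against log10 drug concentration for each line.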

[9] = tested on: HCT-116; experiment: Cytotoxicity against human HCT116 cells; settings: for CC50: read-out: LC50 (the source's name); how it was run: as §1
[10] = tested on: UO-31; experiment: Cytotoxicity against human UO31 cells; settings: for CC50: read-out: LC50 (the source's name); how it was run: as §1
[11] = tested on: K562; experiment: Cytotoxicity against human K562 cells; how it was run: as §1
[12] = tested on: M14; experiment: Cytotoxicity against human M14 cells; how it was run: as §1
[13] = tested on: SF-539; experiment: Cytotoxicity against human SF539 cells; settings: for CC50: read-out: LC50 (the source's name); how it was run: as §1
[14] = tested on: NCI/ADR-RES; experiment: Cytotoxicity against human NCI/ADR-RES cells; settings: for CC50: read-out: LC50 (the source's name); how it was run: as §1
[15] = tested on: CCRF-CEM; experiment: Cytotoxicity against human CCRF-CEM cells; settings: for CC50: read-out: LC50 (the source's name); how it was run: as §1
[16] = tested on: HL-60(TB); experiment: Cytotoxicity against human HL-60(TB) cells; how it was run: as §1
[17] = tested on: U-251; experiment: Cytotoxicity against human U251 cells; settings: for CC50: read-out: LC50 (the source's name); how it was run: as §1
[18] = tested on: KM12; experiment: Cytotoxicity against human KM12 cells; settings: for CC50: read-out: LC50 (the source's name); how it was run: as §1
[19] = tested on: UACC-62; experiment: Cytotoxicity against human UACC62 cells; settings: for CC50: read-out: LC50 (the source's name); how it was run: as §1
[20] = tested on: DU-145; experiment: Cytotoxicity against human DU145 cells; settings: for CC50: read-out: LC50 (the source's name); how it was run: as §1
[21] = tested on: SK-MEL-5; experiment: Cytotoxicity against human SK-MEL-5 cells; how it was run: as §1
[22] = tested on: HOP-62; experiment: Cytotoxicity against human HOP62 cells; settings: for CC50: read-out: LC50 (the source's name); how it was run: as §1

Row | SMILES | GI50 [2] [µM] | CC50 [2] [µM] | GI50 [4] [µM] | LC50 [4] [µM] | GI50 [5] [µM] | LC50 [5] [µM] | GI50 [6] [µM] | CC50 [6] [µM] | GI50 [7] [µM] | CC50 [7] [µM] | CC50 [8] [µM] | GI50 [9] [µM] | GI50 [11] [µM] | GI50 [12] [µM] | GI50 [13] [µM] | CC50 [13] [µM] | GI50 [14] [µM] | GI50 [15] [µM] | CC50 [15] [µM] | GI50 [16] [µM] | further results
1 | COc1ccc2c(c1)c(C=C1C(=O)NC(=S)NC1=O)cn2C(=O)c1cccc2ccccc12 | 3.8 | > 100 | 3.32 | > 100 | 2.3 | > 100 | 3.1 | > 100 | 2.38 | 20.9 | 12 | 3.35 | 3.52 | 1.91 | 3.23 | > 100 | 3.14 | 3.31 | > 100 | 3.47 | GI50 [1]: 3.95 µM; CC50 [1]: > 100 µM; GI50 [3]: 1.09 µM; CC50 [3]: > 100 µM; GI50 [8]: 2.01 µM; CC50 [9]: > 100 µM; GI50 [10]: 3.72 µM; CC50 [10]: > 100 µM; LC50 [11]: > 100 µM; LC50 [12]: > 100 µM; CC50 [14]: > 100 µM; LC50 [16]: > 100 µM
2 | COc1ccc(C(=O)n2cc(C=C3C(=O)NC(=S)NC3=O)c3cc(OC)ccc32)cc1 | 1.86 | > 50 | 1.45 |  | 2.65 |  | 1.8 | > 50 | 1.26 | > 50 | 3.86 | 1.95 | 2.55 | 2.03 | 2.56 | > 50 | 2.91 | 2.23 | > 50 | 3.91 | GI50 [17]: 1.93 µM; CC50 [17]: > 50 µM; GI50 [18]: 1.99 µM; CC50 [18]: > 50 µM; GI50 [19]: 2.33 µM; CC50 [19]: > 50 µM; GI50 [20]: 2.41 µM; CC50 [20]: > 50 µM; GI50 [21]: 2.31 µM; GI50 [22]: 3.12 µM; CC50 [22]: > 50 µM
3 | COc1ccc2c(c1)c(C=C1C(=O)NC(=S)NC1=O)cn2C(=O)c1ccccc1Br | 2.92 | 47.9 | 2.55 | > 100 | 3.86 | 52.2 | 3.83 | 89.9 | 2.77 | 33.1 | 8.43 | 3.76 | 3.8 | 3.52 | 3 | 57.8 | 3.23 | 4 | > 100 | 3.24 | GI50 [17]: 3.09 µM; CC50 [17]: 42.1 µM; GI50 [18]: 3.87 µM; CC50 [18]: 51.9 µM; GI50 [19]: 3.38 µM; CC50 [19]: 39.6 µM; GI50 [8]: 1.77 µM; CC50 [9]: > 100 µM; LC50 [11]: > 100 µM; LC50 [12]: > 100 µM; GI50 [20]: 3.01 µM; CC50 [20]: 53.6 µM; CC50 [14]: > 100 µM; GI50 [21]: 3.47 µM; LC50 [21]: > 50 µM; LC50 [16]: > 100 µM; GI50 [22]: 3.59 µM; CC50 [22]: 64.3 µM
4 | O=C1NC(=S)NC(=O)C1=Cc1cn(C(=O)c2cccc3ccccc23)c2ccccc12 | 3.59 | > 100 | 2.74 | 44.8 | 3.68 | 50.7 | 3.6 | 58.6 | 2.46 | > 100 | 46.2 | 2.9 | 3.71 | 3.22 | 3.58 | 55.6 | 2.59 | 3.35 | > 100 | 3.36 | GI50 [1]: 3.49 µM; CC50 [1]: 79 µM; GI50 [3]: 1.3 µM; CC50 [3]: 44.8 µM; GI50 [8]: 1.91 µM; CC50 [9]: > 100 µM; GI50 [10]: 3.93 µM; CC50 [10]: > 100 µM; LC50 [11]: > 100 µM; LC50 [12]: 9.23 µM; CC50 [14]: > 100 µM; LC50 [16]: > 100 µM
